# Measured values: ChEMBL document CHEMBL3632476, “Novel spirobicyclic artemisinin analogues (artemalogues): Synthesis and antitumor activities” (Eur J Med Chem, 2015)
# How the values were obtained:
# A549 [1] = assay: Cytotoxicity against human A549 cells assessed as inhibition of cell proliferation after 72 hrs by SRB assay; format: functional, cell-based; details: A549, 72 h
# Procedure, shortened: (§1)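 SRB assay. Cells were seeded, cultured overnight, then exposed to a gradient of agent concentrations for 72 h. Absorbance was read at 560 nm.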
# [2] = Cytotoxicity against human KB cells assessed as inhibition of cell proliferation after 72 hrs by SRB assay; format: functional, cell-based; procedure, shortened: as §1
# [3] = Cytotoxicity against human KB/VCR cells assessed as inhibition of cell proliferation after 72 hrs by SRB assay; format: functional, cell-based; procedure, shortened: as §1
# A549 [4] = assay: Selectivity index, ratio of IC50 for human A549 cells to IC50 for human KB cells; format: functional
# KB [5] = assay: Selectivity index, ratio of IC50 for human KB/VCR cells to IC50 for human KB cells; format: functional
# [6] = Potency index, ratio of IC50 for artemisinin to IC50 for test compound against human KB/VCR cells; format: functional
# KB [7] = assay: Potency index, ratio of IC50 for artemisinin to IC50 for test compound against human KB cells; format: functional
# A549 [8] = assay: Potency index, ratio of IC50 for artemisinin to IC50 for test compound against human A549 cells; format: functional
# HepG2 = assay: Cytotoxicity against human HepG2 cells by MTT assay; format: functional, cell-based
# L1210 = assay: Cytotoxicity against mouse L1210 cells by MTT assay; format: functional, cell-based
SMILES,IC50 (A549 [1]) [µM],IC50 [2] [µM],IC50 [3] [µM],further results
COc1ccc(C2=NO[C@@]3(C2)C(=O)O[C@@H]2O[C@@]4(C)CC[C@H]5[C@H](C)CC[C@@H]3[C@@]25OO4)cc1,> 20,> 20,> 20,
C[C@@H]1CC[C@@H]2[C@]34OO[C@](C)(CC[C@@H]13)O[C@H]4OC(=O)[C@@]21CC(c2ccccc2)=NO1,> 20,> 20,> 20,
C[C@@H]1CC[C@@H]2[C@]34OO[C@](C)(CC[C@@H]13)O[C@H]4OC(=O)[C@@]21CC(c2ccc(Cl)cc2)=NO1,> 20,13.9,14,
C[C@@H]1CC[C@@H]2[C@]34OO[C@](C)(CC[C@@H]13)O[C@H]4OC(=O)[C@@]21CC(c2c(Cl)cccc2Cl)=NO1,> 20,> 20,> 20,
COc1ccc(C2=NO[C@@]3(C2)C(=O)O[C@@H]2O[C@@]4(C)CC[C@H]5[C@H](C)CC[C@@H]3[C@@]25OO4)cc1OC,> 20,> 20,> 20,
COc1cc(C2=NO[C@@]3(C2)C(=O)O[C@@H]2O[C@@]4(C)CC[C@H]5[C@H](C)CC[C@@H]3[C@@]25OO4)cc(OC)c1OC,> 20,> 20,> 20,
COC(=O)c1ccc(C2=NO[C@@]3(C2)C(=O)O[C@@H]2O[C@@]4(C)CC[C@H]5[C@H](C)CC[C@@H]3[C@@]25OO4)cc1,,> 20,> 20,
C[C@@H]1CC[C@@H]2[C@]34OO[C@](C)(CC[C@@H]13)O[C@H]4OC(=O)[C@@]21C[C@@H]2c3ccccc3CCN2O1,9.93,2.91,14,Ratio IC50 (A549 [4]): 3; Ratio IC50 (KB [5]): 3
C[C@@H]1CC[C@@H]2[C@]34OO[C@](C)(CC[C@@H]13)O[C@H]4OC(=O)[C@@]21C[C@H]2c3ccccc3CCN2O1,,> 20,> 20,
COc1ccc2c(c1)CCN1O[C@@]3(C[C@H]21)C(=O)O[C@@H]1O[C@@]2(C)CC[C@H]4[C@H](C)CC[C@@H]3[C@@]14OO2,5.01,1.47,3.16,Ratio IC50 [6]: 4; Ratio IC50 (KB [7]): 4; Ratio IC50 (A549 [8]): 4
COc1ccc2c(c1)CCN1O[C@@]3(C[C@@H]21)C(=O)O[C@@H]1O[C@@]2(C)CC[C@H]4[C@H](C)CC[C@@H]3[C@@]14OO2,,> 20,> 20,
COc1cc2c(cc1OC)[C@H]1C[C@]3(ON1CC2)C(=O)O[C@@H]1O[C@@]2(C)CC[C@H]4[C@H](C)CC[C@@H]3[C@@]14OO2,4.69,2.53,2.35,
COc1cc2c(cc1OC)[C@@H]1C[C@]3(ON1CC2)C(=O)O[C@@H]1O[C@@]2(C)CC[C@H]4[C@H](C)CC[C@@H]3[C@@]14OO2,> 20,> 20,> 20,
C[C@@H]1CC[C@@H]2[C@]34OO[C@](C)(CC[C@@H]13)O[C@H]4OC(=O)[C@@]21C[C@@H]2CCCN2O1,10.5,2.34,3.35,
C[C@@H]1CC[C@@H]2[C@]34OO[C@](C)(CC[C@@H]13)O[C@H]4OC(=O)[C@@]21C[C@@H]2COCCN2O1,,> 20,> 20,
CO[C@H]1O[C@@H]2O[C@@]3(C)CC[C@H]4[C@H](C)CC[C@@H]([C@]15CC(c1ccc(Cl)cc1)=NO5)[C@@]24OO3,,> 20,> 20,
CO[C@@H]1O[C@@H]2O[C@@]3(C)CC[C@H]4[C@H](C)CC[C@@H]([C@]15CC(c1ccc(Cl)cc1)=NO5)[C@@]24OO3,,> 20,> 20,

SMILES,IC50 (A549 [1]) [µM],IC50 [2] [µM],IC50 [3] [µM],further results
CO[C@H]1O[C@@H]2O[C@@]3(C)CC[C@H]4[C@H](C)CC[C@@H]([C@]15CC(c1c(Cl)cccc1Cl)=NO5)[C@@]24OO3,14.4,5.29,5.06,
CO[C@@H]1O[C@@H]2O[C@@]3(C)CC[C@H]4[C@H](C)CC[C@@H]([C@]15CC(c1c(Cl)cccc1Cl)=NO5)[C@@]24OO3,> 20,> 20,> 20,
COc1ccc2c(c1)CCN1O[C@@]3(C[C@H]21)[C@@H](OC)O[C@@H]1O[C@@]2(C)CC[C@H]4[C@H](C)CC[C@@H]3[C@@]14OO2,> 20,> 20,> 20,
COc1ccc2c(c1)CCN1O[C@@]3(C[C@H]21)[C@H](OC)O[C@@H]1O[C@@]2(C)CC[C@H]4[C@H](C)CC[C@@H]3[C@@]14OO2,> 20,> 20,> 20,
CCO[C@H]1O[C@@H]2O[C@@]3(C)CC[C@H]4[C@H](C)CC[C@@H]([C@]15C[C@@H]1c6ccc(OC)cc6CCN1O5)[C@@]24OO3,> 20,> 20,> 20,
CCO[C@@H]1O[C@@H]2O[C@@]3(C)CC[C@H]4[C@H](C)CC[C@@H]([C@]15C[C@@H]1c6ccc(OC)cc6CCN1O5)[C@@]24OO3,> 20,> 20,> 20,
COc1ccc2c(c1)CCN1O[C@@]3(C[C@H]21)[C@@H](F)O[C@@H]1O[C@@]2(C)CC[C@H]4[C@H](C)CC[C@@H]3[C@@]14OO2,,> 20,> 20,
COc1ccc2c(c1)CCN1O[C@@]3(C[C@H]21)[C@H](F)O[C@@H]1O[C@@]2(C)CC[C@H]4[C@H](C)CC[C@@H]3[C@@]14OO2,,> 20,> 20,
COc1ccc2c(c1)CCN1O[C@@]3(C[C@H]21)[C@@H](OCCN1CCOCC1)O[C@@H]1O[C@@]2(C)CC[C@H]4[C@H](C)CC[C@@H]3[C@@]14OO2,> 20,> 20,> 20,
COc1ccc2c(c1)CCN1O[C@@]3(C[C@H]21)[C@@H](OCCN1CCN(C)CC1)O[C@@H]1O[C@@]2(C)CC[C@H]4[C@H](C)CC[C@@H]3[C@@]14OO2,> 20,17.9,16.9,
COc1ccc2c(c1)CCN1O[C@@]3(C[C@H]21)C(=O)O[C@@H]1O[C@@]2(C)CC[C@H]4[C@H](C)CC[C@@H]3[C@@]14O2,,15.4,13.4,
COc1ccc2c(c1)CCN1O[C@@]3(C[C@@H]21)C(=O)O[C@@H]1O[C@@]2(C)CC[C@H]4[C@H](C)CC[C@@H]3[C@@]14O2,,> 20,> 20,
CCCCCCCCCCCCCCNC(=O)C[C@H]1O[C@@H]2O[C@@]3(C)CC[C@H]4[C@H](C)CC[C@@H]([C@H]1C)[C@@]24OO3,,,,IC50 (HepG2): 0.46 µM
C[C@H]1[C@@H](O[C@H](C#N)c2ccc(Br)cc2)O[C@@H]2O[C@@]3(C)CC[C@H]4[C@H](C)CC[C@@H]1[C@@]24OO3,,,,IC50 (L1210): 0.01 µM
C[C@@H]1CC[C@H]2[C@@H](C)C(=O)O[C@@H]3O[C@@]4(C)CC[C@@H]1[C@]32OO4 [ARTEMISININ],> 20,> 20,> 20,
CC[C@]1(O)C[C@H]2CN(CCc3c([nH]c4ccccc34)[C@@](C(=O)OC)(c3cc4c(cc3OC)N(C=O)[C@H]3[C@@](O)(C(=O)OC)[C@H](OC(C)=O)[C@]5(CC)C=CCN6CC[C@]43[C@@H]65)C2)C1 [VINCRISTINE],0.0368,0.00087,0.387,
